Experimental data taken from ChEMBL document CHEMBL4354819, “Discovery of Novel Small Molecule Dual Inhibitors Targeting Toll-Like Receptors 7 and 8” (J Med Chem, 2019).
Activity calls are given as the source filed them. The rule behind the calls is not given here.

Key:
[1] = target: T1, Toll-like receptor 9 (Homo sapiens) (UniProt Q9NR96); test: Inhibition of human TLR9 expressed in HEK293 cells assessed as reduction in ODN-2006-induced NFkappaB production at 3 to 5 uM incubated for 16 hrs by quanti-blue SEAP assay; assay type: cell-based
T1 sequence (whole entry): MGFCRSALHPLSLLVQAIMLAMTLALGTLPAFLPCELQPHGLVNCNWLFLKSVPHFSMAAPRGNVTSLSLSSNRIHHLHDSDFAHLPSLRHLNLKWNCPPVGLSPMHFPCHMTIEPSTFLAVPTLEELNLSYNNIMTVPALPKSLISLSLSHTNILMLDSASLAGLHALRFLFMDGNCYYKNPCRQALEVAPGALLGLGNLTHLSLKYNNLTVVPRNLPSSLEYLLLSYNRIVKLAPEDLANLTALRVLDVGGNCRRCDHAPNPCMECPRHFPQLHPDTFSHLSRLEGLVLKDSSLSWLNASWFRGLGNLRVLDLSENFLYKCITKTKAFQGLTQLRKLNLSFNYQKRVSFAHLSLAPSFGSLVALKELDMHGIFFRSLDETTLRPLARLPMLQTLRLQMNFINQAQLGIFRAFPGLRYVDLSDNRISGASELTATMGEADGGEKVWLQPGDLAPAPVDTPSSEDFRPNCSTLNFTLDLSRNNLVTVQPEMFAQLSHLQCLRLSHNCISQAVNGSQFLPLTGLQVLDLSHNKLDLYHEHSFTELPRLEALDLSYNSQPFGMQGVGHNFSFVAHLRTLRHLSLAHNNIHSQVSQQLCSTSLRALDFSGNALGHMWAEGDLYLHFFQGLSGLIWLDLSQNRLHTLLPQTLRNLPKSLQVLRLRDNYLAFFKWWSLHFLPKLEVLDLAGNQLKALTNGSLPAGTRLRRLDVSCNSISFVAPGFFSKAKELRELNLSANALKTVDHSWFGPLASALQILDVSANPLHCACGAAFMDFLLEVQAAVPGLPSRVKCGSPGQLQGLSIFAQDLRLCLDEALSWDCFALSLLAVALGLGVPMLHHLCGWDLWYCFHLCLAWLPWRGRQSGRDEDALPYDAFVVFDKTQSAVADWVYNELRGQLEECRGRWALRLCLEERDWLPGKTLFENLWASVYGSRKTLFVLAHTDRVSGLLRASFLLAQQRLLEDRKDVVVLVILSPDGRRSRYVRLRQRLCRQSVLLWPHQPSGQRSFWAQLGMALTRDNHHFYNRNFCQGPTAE
Method in brief: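 Selectivity panel in stably transfected HEK 293-Blue cells, each overexpressing one human TLR with an inducible SEAP reporter. Agonists: Pam3CSK4 (TLR1/2), Pam2CSK4 (TLR2/6), poly(I:C) (TLR3), LPS (TLR4), R848 (TLR7/8), ODN 2006 (TLR9). Cells were exposed to compound for 16 h. Activity = (raw − untreated)/(ligand + solvent − untreated), with ligand + solvent set as 100%.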

[2] = target: T2, Toll-like receptor 8 (Homo sapiens) (UniProt Q9NR97); test: Inhibition of human TLR8 expressed in HEK293 cells assessed as reduction in R848-induced NFkappaB production incubated for 16 hrs by quanti-blue SEAP assay; assay type: cell-based
T2 sequence (whole entry): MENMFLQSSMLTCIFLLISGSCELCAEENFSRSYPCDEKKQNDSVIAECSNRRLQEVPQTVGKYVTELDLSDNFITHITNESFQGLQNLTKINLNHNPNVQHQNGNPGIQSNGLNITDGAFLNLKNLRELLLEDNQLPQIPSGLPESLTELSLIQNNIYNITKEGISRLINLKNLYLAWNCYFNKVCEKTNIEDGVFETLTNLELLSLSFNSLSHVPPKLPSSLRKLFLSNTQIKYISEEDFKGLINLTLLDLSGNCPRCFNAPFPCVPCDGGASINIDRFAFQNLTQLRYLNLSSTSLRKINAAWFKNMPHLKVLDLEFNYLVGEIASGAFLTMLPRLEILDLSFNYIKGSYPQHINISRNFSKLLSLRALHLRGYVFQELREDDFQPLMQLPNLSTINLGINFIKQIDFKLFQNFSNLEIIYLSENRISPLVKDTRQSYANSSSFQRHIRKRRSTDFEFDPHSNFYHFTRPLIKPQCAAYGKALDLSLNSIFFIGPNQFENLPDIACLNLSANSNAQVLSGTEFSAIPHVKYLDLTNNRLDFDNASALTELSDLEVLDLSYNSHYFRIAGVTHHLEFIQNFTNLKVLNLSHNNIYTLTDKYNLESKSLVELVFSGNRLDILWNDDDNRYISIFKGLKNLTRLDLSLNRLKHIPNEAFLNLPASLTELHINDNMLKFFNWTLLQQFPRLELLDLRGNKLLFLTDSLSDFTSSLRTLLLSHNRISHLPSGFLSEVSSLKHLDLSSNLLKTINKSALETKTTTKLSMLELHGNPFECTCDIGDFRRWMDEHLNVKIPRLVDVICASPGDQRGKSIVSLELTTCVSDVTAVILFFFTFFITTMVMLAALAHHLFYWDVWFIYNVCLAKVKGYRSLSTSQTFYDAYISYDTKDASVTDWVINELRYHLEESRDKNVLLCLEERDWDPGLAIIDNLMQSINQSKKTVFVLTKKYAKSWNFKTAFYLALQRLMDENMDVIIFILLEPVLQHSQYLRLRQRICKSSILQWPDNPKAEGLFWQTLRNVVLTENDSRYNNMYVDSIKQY
Method in brief: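 HEK 293-Blue cells stably expressing hTLR7 or hTLR8 with an inducible SEAP reporter were incubated 16 h with compound under 1 µg/mL R848 stimulation. SEAP was read at 620 nm. Data were normalized to the R848 control, and IC50 was taken from concentration-response curves. […] Mean ± s.d., n = 3 independent experiments.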

[3] = target: T2, Toll-like receptor 8 (Homo sapiens); test: Inhibition of human TLR8 expressed in HEK293 cells assessed as reduction in R848-induced NFkappaB production at 0.5 uM incubated for 16 hrs by quanti-blue SEAP assay; assay type: cell-based
[4] = target: Toll-like receptor 7 (Mus musculus) (UniProt P58681); test: Inhibition of endogenous mouse TLR7 in mouse RAW264.7 cells assessed as resiquimod-induced NO production at > 5 uM incubated for 18 to 24 hrs
Sequence of Toll-like receptor 7 (Mus musculus) (P58681 whole entry, looked up): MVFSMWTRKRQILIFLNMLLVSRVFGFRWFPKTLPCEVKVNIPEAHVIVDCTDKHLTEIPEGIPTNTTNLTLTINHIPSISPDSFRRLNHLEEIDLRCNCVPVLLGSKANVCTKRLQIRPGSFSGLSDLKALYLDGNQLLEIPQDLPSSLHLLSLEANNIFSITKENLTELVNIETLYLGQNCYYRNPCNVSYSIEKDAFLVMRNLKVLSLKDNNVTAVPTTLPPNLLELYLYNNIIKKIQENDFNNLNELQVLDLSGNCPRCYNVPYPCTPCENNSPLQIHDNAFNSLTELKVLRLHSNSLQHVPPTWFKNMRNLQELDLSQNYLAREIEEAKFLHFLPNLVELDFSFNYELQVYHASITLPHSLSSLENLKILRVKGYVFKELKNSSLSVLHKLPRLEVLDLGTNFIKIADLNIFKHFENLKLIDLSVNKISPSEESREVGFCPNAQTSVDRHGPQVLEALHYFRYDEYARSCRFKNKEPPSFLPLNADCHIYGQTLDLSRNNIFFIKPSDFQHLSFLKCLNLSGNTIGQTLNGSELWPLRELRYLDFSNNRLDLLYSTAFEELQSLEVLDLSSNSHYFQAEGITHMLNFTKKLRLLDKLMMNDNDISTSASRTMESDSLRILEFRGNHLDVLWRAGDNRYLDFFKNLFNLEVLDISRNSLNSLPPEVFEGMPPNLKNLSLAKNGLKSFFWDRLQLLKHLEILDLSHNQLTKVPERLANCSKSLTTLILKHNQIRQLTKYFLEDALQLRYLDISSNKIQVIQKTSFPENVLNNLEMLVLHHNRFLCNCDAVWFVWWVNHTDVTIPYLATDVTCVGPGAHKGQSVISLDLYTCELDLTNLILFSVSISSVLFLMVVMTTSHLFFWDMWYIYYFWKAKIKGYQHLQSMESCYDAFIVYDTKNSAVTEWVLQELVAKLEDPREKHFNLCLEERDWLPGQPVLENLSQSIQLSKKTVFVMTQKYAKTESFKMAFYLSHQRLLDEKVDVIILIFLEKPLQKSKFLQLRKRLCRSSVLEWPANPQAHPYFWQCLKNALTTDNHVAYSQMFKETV

[5] = target: Toll-like receptor 7 (Mus musculus) (UniProt P58681); test: Inhibition of endogenous mouse TLR7 in mouse RAW264.7 cells assessed as resiquimod-induced NO production at < 5 uM incubated for 18 to 24 hrs
THP-1 = test: Cytotoxicity against human THP1 cells transfected with human TLR7/8 assessed as reduction in cell viability at 100 uM incubated for 16 hrs by WST-1 assay; assay type: cell-based; settings: thp-1, 16 h
[6] = target: Toll-like receptor 7 (Mus musculus) (UniProt P58681); test: Inhibition of endogenous mouse TLR7 in mouse RAW264.7 cells assessed as resiquimod-induced NO production at 1.25 uM incubated for 18 to 24 hrs

O=C(Nc1ccc(Oc2cc(C(F)(F)F)cc(C(F)(F)F)c2)cc1)c1c(F)cccc1Cl was tested, and the inhibition [1] was “Active” and the inhibition [2] was “Dose-dependent effect”.
With O=C(Nc1ccc(Oc2cncc(C(F)(F)F)c2)cc1)c1c(F)cccc1Cl the inhibition [3] was “inactive”.
In the case of O=[N+]([O-])c1c(I)cccc1Oc1ccc(-c2nnco2)cc1, the inhibition [4] is reported as “Active”, the inhibition [5] is reported as “inactive” and the Activity (THP-1) is reported as “Toxic”.
In the case of O=C(Nc1ccc(Oc2cc(C(F)(F)F)cc(C(F)(F)F)c2)cc1)c1c(F)cccc1I, the inhibition [3] is reported as “inactive”, the inhibition [6] is reported as “inactive” and the inhibition [4] is reported as “Active”.
